Measured values as given in paper PMC4073661 (Journal of Natural Products, 2014).
In brackets after ≈: the same amount, converted by molar mass. Entries after “also recorded” stand apart in the source; their conditions may differ.

What was measured:
[1] = system: P-388 murine lymphocytic leukemia cells; details: cited from earlier work
KB cells = details: cited from earlier work
caspase-3 = assay: Caspase-3 activation by Western blot; assay type: cell-based, human; details: 24 h incubation; 1, 5 and 10 μM; cleaved caspase-3 Western blot
topo IIα = topo IIα (Homo sapiens, UniProt P11388); assay: Topoisomerase II assay; assay type: biochemical; details: 100 μM
Sequence of topo IIα (P11388 whole entry): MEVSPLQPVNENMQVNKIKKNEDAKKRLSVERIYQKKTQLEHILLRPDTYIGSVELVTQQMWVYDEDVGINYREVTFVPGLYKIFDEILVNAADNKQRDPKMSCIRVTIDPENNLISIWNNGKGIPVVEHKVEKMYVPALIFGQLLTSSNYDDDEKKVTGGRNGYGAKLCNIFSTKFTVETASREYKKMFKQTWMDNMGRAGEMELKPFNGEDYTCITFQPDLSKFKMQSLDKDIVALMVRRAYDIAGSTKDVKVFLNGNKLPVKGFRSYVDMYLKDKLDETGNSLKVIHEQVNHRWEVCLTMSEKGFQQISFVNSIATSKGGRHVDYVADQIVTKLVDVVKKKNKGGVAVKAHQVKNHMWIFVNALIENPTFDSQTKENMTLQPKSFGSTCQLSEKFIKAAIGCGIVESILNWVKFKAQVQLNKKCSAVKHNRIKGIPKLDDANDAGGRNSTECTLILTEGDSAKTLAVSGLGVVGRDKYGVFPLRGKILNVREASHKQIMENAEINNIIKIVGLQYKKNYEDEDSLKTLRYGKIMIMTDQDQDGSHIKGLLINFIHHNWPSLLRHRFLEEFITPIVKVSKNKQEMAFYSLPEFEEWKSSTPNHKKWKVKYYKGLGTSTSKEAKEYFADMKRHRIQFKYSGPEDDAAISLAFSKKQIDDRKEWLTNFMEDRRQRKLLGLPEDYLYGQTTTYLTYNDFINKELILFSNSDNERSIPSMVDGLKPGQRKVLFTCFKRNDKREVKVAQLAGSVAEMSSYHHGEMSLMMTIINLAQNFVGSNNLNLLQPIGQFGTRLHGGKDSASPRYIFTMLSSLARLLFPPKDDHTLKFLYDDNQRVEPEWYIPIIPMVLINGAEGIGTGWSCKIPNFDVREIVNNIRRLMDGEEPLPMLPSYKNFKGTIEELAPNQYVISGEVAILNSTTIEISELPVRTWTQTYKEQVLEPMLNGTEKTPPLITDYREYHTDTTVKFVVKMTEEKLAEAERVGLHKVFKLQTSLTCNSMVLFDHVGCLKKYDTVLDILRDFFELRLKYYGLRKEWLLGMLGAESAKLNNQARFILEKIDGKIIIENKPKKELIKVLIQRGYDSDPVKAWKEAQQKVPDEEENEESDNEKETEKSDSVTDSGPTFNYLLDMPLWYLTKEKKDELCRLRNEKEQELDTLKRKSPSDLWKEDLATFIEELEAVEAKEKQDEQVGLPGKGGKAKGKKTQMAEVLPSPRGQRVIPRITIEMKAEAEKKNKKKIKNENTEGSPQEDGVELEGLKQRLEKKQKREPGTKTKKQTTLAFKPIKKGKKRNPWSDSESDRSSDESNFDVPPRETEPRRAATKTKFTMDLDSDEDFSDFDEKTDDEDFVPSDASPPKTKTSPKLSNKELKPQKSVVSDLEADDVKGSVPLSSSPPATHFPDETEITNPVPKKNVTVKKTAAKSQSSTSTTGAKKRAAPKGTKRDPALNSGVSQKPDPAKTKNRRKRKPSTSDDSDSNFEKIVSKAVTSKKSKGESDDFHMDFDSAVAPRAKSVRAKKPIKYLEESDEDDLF

[2] = system: CCD-112CoN normal human colon cells; assay: Cytotoxicity against CCD-112CoN cells; assay type: cell-based
Outline: (§1)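 Cell growth-inhibition screen with paclitaxel as positive control. Each measurement was run in triplicate, and each value is representative of two independent experiments. IC50 was calculated by nonlinear regression.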

[3] = system: HT-29 cells implanted in immunodeficient NCr nu/nu mice; assay: In vivo hollow fiber assay
Outline: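 Eight- to nine-week-old mice carrying HT-29 cells in hollow fibers received ip doses once daily on days 3–6 after implantation. Vehicle was diluted with water to 13% DMSO and 25% Cremophor; paclitaxel 5 mg/kg was the positive control. Body weight was recorded daily. Fibers were retrieved on day 7 for modified MTT. Net growth (day 7 − day 0 absorbance) was expressed relative to vehicle; n = 6 control, 3 per treatment.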

[4] = system: HT-29 human colon cancer cells; assay: Cytotoxicity against HT-29 cells; assay type: cell-based
Outline: as §1

[5] = system: SKW-3 chronic lymphoid leukemia cells; details: cited from earlier work
[6] = system: MCF-7S human breast carcinoma; details: read-out: IC50, MCF-7S cell growth; cited from earlier work
[7] = system: KB human epidermoid carcinoma; details: read-out: IC50, KB cell growth; cited from earlier work
[8] = system: several human cancer cell lines; details: cited from earlier work
[9] = system: a broad spectrum of normal and tumor cell lines; details: cited from earlier work
topoisomerase = details: cited from earlier work
[10] = system: HT-29 human colon cancer cell; details: 8-day treatment; cited from earlier work
[11] = cited from earlier work

## COc1cc2c(O[C@@H]3OC[C@H](O)[C@H](O)[C@H]3O)c3c(c(-c4ccc5c(c4)OCO5)c2cc1OC)C(=O)OC3 [Acutissimalignan A]
[1]
  IC50 toward P-388 cells: 0.02 µg/mL (≈ 0.039 µM)

## COc1cc2c(OC3OCC(OC)C(OC)C3O)c3c(c(-c4ccc5c(c4)OCO5)c2cc1OC)C(=O)OC3 (centres unmarked) [Cleistanthin A]
KB cells
  GI50 toward KB cells: 5.6 nM

## COc1cc2c(O[C@@H]3OC[C@H](OC(C)=O)[C@H](OC(C)=O)[C@H]3O)c3c(c(-c4ccc5c(c4)OCO5)c2cc1OC)C(=O)OC3 [Compound 1, 7-O-[(3,4-di-O-acetyl)-α-L-arabinopyranosyl]-4,5-dimethoxy-3′,4′-methylenedioxy-2,7′-cycloligna-7,7′-dieno-9,9′-lactone]
caspase-3
  caspase-3 activation in HT-29 cells: induced activation of caspase-3
Topo IIα
  topo IIα inhibition (in words): did not inhibit DNA topoisomerase IIα activity
[2]
  cytotoxicity toward CCD-112CoN human normal colon cells (in words): noncytotoxic
[3]; 5.0-20.0 mg/kg ip once daily for 4 days, NCr nu/nu mice
  toxicity in treated mice: No gross toxicity was observed; also recorded: no signs of toxicity
[3]; 10.0, 15.0 or 20.0 mg/kg ip once daily for 4 days, compared with 5 mg/kg ip, NCr nu/nu mice
  relative HT-29 cell growth in hollow fibers: statistically significantly different
[3]; HT-29 cells implanted in NCr nu/nu mice
  activity in in vivo hollow fiber assay: showed activity

## COc1cc2c(O[C@@H]3OC[C@H](O)[C@H](O)[C@H]3O)c3c(c(-c4ccc5c(c4)OCO5)c2cc1OC)C(=O)OC3 [Compound 4, phyllanthusmin C]
[2]
  cytotoxicity toward CCD-112CoN human normal colon cells (in words): noncytotoxic

## COc1cc2c(O[C@@H]3O[C@H](CO)[C@@H](O)[C@H](O)[C@H]3O)c3c(c(-c4ccc5c(c4)OCO5)c2cc1OC)C(=O)OC3 [Compound 5, cleistanthin B]
[4]
  cytotoxicity against HT-29 human colon cancer cells (in words): inactive

## COc1cc2cc3c(c(-c4ccc5c(c4)OCO5)c2cc1OC)C(=O)CO3 [Justicidin B]
[5]
  cytotoxicity toward SKW-3 cells (in words): cytotoxic

## COc1cc2c(O[C@@H]3O[C@H](C)[C@@H](O)[C@H](O)[C@H]3O)c3c(c(-c4ccc5c(c4)OCO5)c2cc1OC)C(=O)OC3 [Patentiflorin A]
[6]
  IC50: 3 nM
[7]
  IC50: 4 nM

## COc1ccc(-c2c3c(c(OC)c4cc5c(cc24)OCO5)COC3=O)cc1OC [chinensinaphthol methyl ether]
[8]
  cytotoxicity (in words): did not show such activity

## COc1cc2c(O[C@@H]3O[C@H](CO)[C@@H](O)[C@H](O)[C@H]3O)c3c(c(-c4ccc5c(c4)OCO5)c2cc1OC)C(=O)OC3 [cleistanthin B]
[9]
  selectivity of cytotoxicity, tumor versus normal cell lines (in words): showed cytotoxicity toward human tumor cells selectively

## COc1cc2c(-c3ccc4c(c3)OCO4)c3c(cc2cc1O)COC3=O [daurinol]
topoisomerase
  formation of open circular and linear DNA from topoisomerase-DNA cleavable intermediate: did not induce the formation of open circular and linear DNA

## COc1cc([C@@H]2c3cc4c(cc3[C@@H](O[C@@H]3O[C@@H]5CO[C@@H](C)O[C@H]5[C@H](O)[C@H]3O)[C@H]3COC(=O)[C@H]23)OCO4)cc(OC)c1O [etoposide]
caspase-3
  caspase-3 activation in HT-29 cells: did not induce caspase-3 activation
[10]
  HT-29 cell apoptosis induction: induced HT-29 human colon cancer cell apoptosis
[4]
  cytotoxicity against HT-29 human colon cancer cells (in words): inactive

## COc1cc2c(OC)c3c(c(-c4ccc5c(c4)OCO5)c2cc1OC)C(=O)OC3 [justicidin A]
[8]
  IC50 toward several human cancer cell lines: 0.002 to 0.007 µg/mL
  cytotoxicity (in words): highly cytotoxic

## CC(=O)O[C@H]1C(=O)[C@@]2(C)[C@H]([C@H](OC(=O)c3ccccc3)[C@]3(O)C[C@H](OC(=O)[C@H](O)[C@@H](NC(=O)c4ccccc4)c4ccccc4)C(C)=C1C3(C)C)[C@]1(OC(C)=O)CO[C@@H]1C[C@@H]2O [paclitaxel]
[4]; Homo sapiens, HT-29, read-out: IC50 values toward the HT-29 cells
  IC50: 1 nM

## Cleistanthoside A tetraacetate
[11]
  IG50 values, cytotoxicity: in the nanomolar range
